From ChEMBL document CHEMBL3425469, “Discovery of imidazo[2,1-b]thiazole HCV NS4B inhibitors exhibiting synergistic effect with other direct-acting antiviral agents” (J Med Chem, 2015)

Key:
[1] = Cytotoxicity against human HuH7 cells assessed as cell proliferation by cell titer assay; assay type: cell-based, Huh-7
Summary of the method: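 Huh-7 cells carrying GT1b Con1 bicistronic replicon seeded at 8000 cells/well; compound added at 0.5% DMSO final, 37°C for 72 h. Proliferation read with CellTiter-Fluor reagent per manufacturer; CC50 fitted from concentration-response, average of at least two independent determinations.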

Hepatitis C virus [2] = experiment: Antiviral activity against Hepatitis C virus genotype 1b Con 1 infected in human HuH7 cells at 10 uM after 72 hrs by luciferase assay; assay type: functional, Hepacivirus hominis; details: genotype 1b Con 1, Huh-7, 72 h
Summary of the method: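 Huh-7 cells carrying a GT1b Con1 bicistronic luciferase replicon, 8000 cells/well. Compound tested at 10 µM in 0.5% DMSO final, 37°C for 72 h. Replicon signal read as luciferase (Bright-Glo) and reported as percentage inhibition at 10 µM. Cell proliferation measured in parallel with CellTiter-Fluor. Values are the average of at least two independent determinations.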

Hepatitis C virus [3] = experiment: Antiviral activity against Hepatitis C virus genotype 1b Con1 infected in human HuH7 cells after 72 hrs by luciferase assay; assay type: functional, cell-based, Hepacivirus hominis; details: genotype 1b Con 1, Huh-7, 72 h
Summary of the method: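 Huh-7 cells stably carrying a genotype 1b Con1 bicistronic luciferase replicon, seeded at 8000 cells/well. Compounds were added at 0.5% DMSO final and incubated at 37°C for 72 h. Read-out was Bright-Glo luciferase, with cell proliferation measured by CellTiter-Fluor. EC50 is the mean of at least two independent runs. Some values are given as percent inhibition at 10 µM.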

Hepatitis C virus [4] = experiment: Antiviral activity against Hepatitis C virus genotype 1b harboring Y93H NS5A mutation transfected in human HuH7 cells after 72 hrs by luciferase assay; assay type: functional, cell-based, Hepacivirus hominis; details: Huh-7, 72 h
Summary of the method: (§1)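 Huh-7 cells were transiently electroporated with genotype 1b replicon RNA carrying the specified mutation and plated at 10000 cells/well. Compounds were added at 0.5% DMSO final for 72 h at 37°C. Read-out was Bright-Glo luciferase. EC50 is the mean of two independent runs within 2-fold of each other. A reference drug EC50 was measured alongside each mutant replicon to validate it.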

Hepatitis C virus [5] = experiment: Antiviral activity against Hepatitis C virus genotype 1b harboring M423I NS5B (thumb 2) mutation transfected in human HuH7 cells after 72 hrs by luciferase assay; assay type: functional, cell-based, Hepacivirus hominis; details: Huh-7, 72 h; summary of the method: as §1
Hepatitis C virus [6] = experiment: Antiviral activity against Hepatitis C virus genotype 1b harboring A156T NS3/4A mutation transfected in human HuH7 cells after 72 hrs by luciferase assay; assay type: functional, cell-based, Hepacivirus hominis; details: Huh-7, 72 h; summary of the method: as §1
Hepatitis C virus [7] = experiment: Antiviral activity against Hepatitis C virus genotype 1b harboring P495A NS5B (thumb 1) mutation transfected in human HuH7 cells after 72 hrs by luciferase assay; assay type: functional, cell-based, Hepacivirus hominis; details: Huh-7, 72 h; summary of the method: as §1
Hepatitis C virus [8] = experiment: Antiviral activity against Hepatitis C virus genotype 1b harboring Y448H NS5B (palm) mutation transfected in human HuH7 cells after 72 hrs by luciferase assay; assay type: functional, cell-based, Hepacivirus hominis; details: Huh-7, 72 h; summary of the method: as §1
Hepatitis C virus [9] = experiment: Antiviral activity against Hepatitis C virus genotype 1b harboring V105M mutation transfected in human HuH7 cells after 72 hrs by luciferase assay; assay type: functional, cell-based, Hepacivirus hominis; details: Huh-7, 72 h; summary of the method: as §1
Hepatitis C virus [10] = experiment: Antiviral activity against Hepatitis C virus genotype 1b harboring H3R NS4B mutation transfected in human HuH7 cells after 72 hrs by luciferase assay; assay type: functional, cell-based, Hepacivirus hominis; details: Huh-7, 72 h; summary of the method: as §1
Hepatitis C virus [11] = experiment: Antiviral activity against Hepatitis C virus genotype 1b harboring H94R mutation transfected in human HuH7 cells after 72 hrs by luciferase assay; assay type: functional, cell-based, Hepacivirus hominis; details: Huh-7, 72 h; summary of the method: as §1
Hepatitis C virus [12] = experiment: Antiviral activity against Hepatitis C virus genotype 1b harboring Q26R mutation transfected in human HuH7 cells after 72 hrs by luciferase assay; assay type: functional, cell-based, Hepacivirus hominis; details: Huh-7, 72 h; summary of the method: as §1
Hepatitis C virus [13] = experiment: Antiviral activity against Hepatitis C virus genotype 1b harboring S282T NS5B (active site) mutation transfected in human HuH7 cells after 72 hrs by luciferase assay; assay type: functional, cell-based, Hepacivirus hominis; details: Huh-7, 72 h; summary of the method: as §1
Hepatitis C virus [14] = experiment: Antiviral activity against Hepatitis C virus genotype 1b harboring F98C mutation transfected in human HuH7 cells after 72 hrs by luciferase assay; assay type: functional, cell-based, Hepacivirus hominis; details: Huh-7, 72 h; summary of the method: as §1

Structure (SMILES)	CC50 [1] [µM]	EC50 (Hepatitis C virus [3]) [nM]	other results
Cc1c(C(C)C)sc2nc(C(=O)N3CCN(C4CCCC4)C(=O)C3)c(Cl)n12	> 10		inhibition at 10 µM (Hepatitis C virus [2]): 50%
Cc1ccc2c(c1)sc1nc(C(=O)N3CCN(C4CCCC4)C(=O)C3)c(Cl)n12	> 10	300	
O=C(c1nc2scc(C3CC3)n2c1Cl)N1CCN(C2CC=CC2)C(=O)C1	> 10	79	
Cc1cn2c(Cl)c(C(=O)N3CCN(C4CCCC4)C(=O)C3)nc2s1	> 10		inhibition at 10 µM (Hepatitis C virus [2]): 46%
O=C(c1nc2sc3ccccc3n2c1Cl)N1CCN(C2CCCC2)C(=O)C1	> 10	92	
CC(C)Cc1c(Cl)sc2nc(C(=O)N3CCN(C4CCCC4)C(=O)C3)c(Cl)n12	> 10	6700	
O=C(c1nc2sc3ccccc3n2c1Cl)N1CCN([C@H]2CC[C@H](O)CC2)C(=O)C1	> 10	330	
CC1CCc2c(sc3nc(C(=O)N4CCN(C5CCCC5)C(=O)C4)c(Cl)n23)C1 (configuration not stated)	> 10	260	
Cc1csc2nc(C(=O)N3CCN(C4CCCC4)C(=O)C3)c(Cl)n12	> 10		inhibition at 10 µM (Hepatitis C virus [2]): 53%
O=C(c1nc2sc3c(n2c1Cl)CCCCC3)N1CCN(C2CCCC2)C(=O)C1	> 10	940	
CC1(C)CCc2c(sc3nc(C(=O)N4CCN(C5CCCC5)C(=O)C4)c(Cl)n23)C1	> 10	1120	
O=C(c1nc2sc3c(n2c1Cl)CCC3)N1CCN(C2CCCC2)C(=O)C1	> 10	130	
O=C(c1nc2scc(C3CC3)n2c1Cl)N1CCN([C@H]2CC[C@H](O)CC2)C(=O)C1	> 10	890	
COc1ccc2c(c1)sc1nc(C(=O)N3CCN(C4CCCC4)C(=O)C3)c(Cl)n12	> 10	8630	
CC(C)Cc1csc2nc(C(=O)N3CCN(C4CCCC4)C(=O)C3)c(Cl)n12	> 10	740	
O=C(c1nc2sc3cc(Cl)ccc3n2c1Cl)N1CCN(C2CCCC2)C(=O)C1	> 10	1850	
O=C(c1nc2sc(Cl)c(C3CC3)n2c1Cl)N1CCN(C2CCCC2)C(=O)C1	> 10	8600	
O=C(c1nc2sccn2c1Cl)N1CCN(C2CCCC2)C(=O)C1	> 10	> 10000	
O=C(c1nc2sc3ccccc3n2c1Cl)N1CCN(C2CC=CC2)C(=O)C1	> 10	31	EC50 (Hepatitis C virus [4]): 19 nM; EC50 (Hepatitis C virus [5]): 32 nM; EC50 (Hepatitis C virus [6]): 77 nM; EC50 (Hepatitis C virus [7]): 22 nM; EC50 (Hepatitis C virus [8]): 33 nM; EC50 (Hepatitis C virus [9]): 12.5 µM; EC50 (Hepatitis C virus [10]): 4.85 µM; EC50 (Hepatitis C virus [11]): 6.4 µM; EC50 (Hepatitis C virus [12]): 4.96 µM; EC50 (Hepatitis C virus [13]): 25 nM; EC50 (Hepatitis C virus [14]): 3.27 µM
CC(C)c1cn2c(Cl)c(C(=O)N3CCN(C4CCCC4)C(=O)C3)nc2s1	> 10	1320	
O=C1CCCc2c1sc1nc(C(=O)N3CCN(C4CCCC4)C(=O)C3)c(Cl)n21	> 10	> 10000	
O=C(c1nc2sc3cc(Br)ccc3n2c1Cl)N1CCN(C2CCCC2)C(=O)C1	> 10	1790	
O=C(c1nc2sc3c(n2c1Cl)CCCC3)N1CCN(C2CCCC2)C(=O)C1	> 10	190	
